In ChEMBL document CHEMBL3351942, “Rexinoids isolated from Sophora tonkinensis with a gene expression profile distinct from the synthetic rexinoid bexarotene” (J Nat Prod, 2014):
Active and inactive are the calls of the source. The rule behind the calls is not given here.

Columns and labels:
Homo sapiens = organism: Homo sapiens; assay: Activation of RXR/VDR heterodimer in human hepatoma cells assessed as increase in CYP24A1 mRNA level at 10 uM by quantitative RT-PCR analysis; assay type: cell-based
Outline: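 HLE hepatoma cells treated 24 h with or without VD3 (0.1 μM); CYP24A1 mRNA by SYBR green qRT-PCR normalized to β-actin (delta-delta Ct), fold over vehicle; means ± SD of three determinants, representative of three experiments.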

[1] = molecular target: T1, Peroxisome proliferator-activated receptor delta (Mus musculus) (UniProt P35396); assay: Activation of PPARdelta in mouse C2C12 cells assessed as induction of ANGPTL4 mRNA expression at 10 uM after 24 hrs by quantitative RT-PCR analysis; assay type: cell-based
T1 sequence (whole entry): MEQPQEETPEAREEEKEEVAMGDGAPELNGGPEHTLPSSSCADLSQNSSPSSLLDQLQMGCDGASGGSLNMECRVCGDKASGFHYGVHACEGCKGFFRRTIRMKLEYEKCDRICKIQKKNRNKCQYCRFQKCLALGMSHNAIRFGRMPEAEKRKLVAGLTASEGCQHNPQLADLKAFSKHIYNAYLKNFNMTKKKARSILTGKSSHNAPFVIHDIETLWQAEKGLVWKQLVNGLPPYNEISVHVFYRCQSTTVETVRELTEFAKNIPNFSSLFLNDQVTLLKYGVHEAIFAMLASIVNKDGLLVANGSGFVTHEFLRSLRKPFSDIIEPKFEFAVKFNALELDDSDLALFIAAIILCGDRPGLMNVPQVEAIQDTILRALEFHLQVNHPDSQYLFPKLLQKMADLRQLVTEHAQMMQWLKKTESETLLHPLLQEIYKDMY
Outline: (§1)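 Differentiated C2C12 myotubes (2% horse serum, 5 days) exposed 24 h with or without PPARδ agonist GW501516 (1 μM). mRNA quantified by SYBR green real-time RT-PCR, normalized to β-actin by delta-delta Ct, and expressed as fold induction vs vehicle; means ± SD of four determinants from one of two independent experiments; one-way ANOVA with Bonferroni.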

[2] = molecular target: T1, Peroxisome proliferator-activated receptor delta (Mus musculus); assay: Activation of PPARdelta in mouse C2C12 cells assessed as induction of CPT1A mRNA expression at 10 uM after 24 hrs in presence of GW501516 by quantitative RT-PCR analysis; assay type: cell-based; outline: as §1
[3] = molecular target: T1, Peroxisome proliferator-activated receptor delta (Mus musculus); assay: Activation of PPARdelta in mouse C2C12 cells assessed as induction of FABP3 mRNA expression at 10 uM after 24 hrs by quantitative RT-PCR analysis; assay type: cell-based; outline: as §1
[4] = Activation of LXR in mouse C2C12 cells assessed as induction of ApoD mRNA expression at 10 uM after 24 hrs in presence of T0901317 by quantitative RT-PCR analysis; assay type: cell-based
Outline: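 C2C12 myoblasts grown in DMEM/10% FBS, differentiated at confluence in 2% horse serum, medium changed every other day for 5 days; myotubes treated 24 h with or without T0901317 (1 μM). Total RNA, DNase-treated, oligo(dT) RT from 0.5 μg, SYBR green qPCR; normalized to β-actin (delta-delta Ct), fold over vehicle; mean ± SD of four determinants, one of two experiments.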

[5] = molecular target: T2, Peroxisome proliferator-activated receptor delta (Homo sapiens) (UniProt Q03181); assay: Activation of PPARdelta (unknown origin) by receptor-CBP cofactor complex formation assay
T2 sequence (whole entry): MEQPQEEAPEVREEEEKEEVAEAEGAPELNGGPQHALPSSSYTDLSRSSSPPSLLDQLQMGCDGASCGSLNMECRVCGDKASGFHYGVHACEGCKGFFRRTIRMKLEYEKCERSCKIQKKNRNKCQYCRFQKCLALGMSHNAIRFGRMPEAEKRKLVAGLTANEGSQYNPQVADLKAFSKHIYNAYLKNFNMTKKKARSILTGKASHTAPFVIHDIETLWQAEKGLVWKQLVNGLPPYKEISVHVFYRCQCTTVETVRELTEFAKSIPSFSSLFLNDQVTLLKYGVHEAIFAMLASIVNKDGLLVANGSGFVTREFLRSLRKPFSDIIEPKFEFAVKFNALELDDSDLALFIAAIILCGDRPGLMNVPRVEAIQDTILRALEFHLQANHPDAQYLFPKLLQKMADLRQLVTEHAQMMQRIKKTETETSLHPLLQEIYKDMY
Outline: (§2)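 Cell-free cofactor recruitment ELISA: ligand-dependent binding of PPAR isotypes to CBP, detected by HRP-conjugated anti-PPAR antibody at OD450. Full agonists GW7647 (α), GW1929 (γ), GW501516 (δ) define 100%, vehicle 0%; efficacy as maximum B/Bmax% and potency as EC50.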

[6] = molecular target: T3, Peroxisome proliferator-activated receptor alpha (Homo sapiens) (UniProt Q07869); assay: Activation of PPARalpha (unknown origin) by receptor-CBP cofactor complex formation assay; outline: as §2
T3 sequence (whole entry): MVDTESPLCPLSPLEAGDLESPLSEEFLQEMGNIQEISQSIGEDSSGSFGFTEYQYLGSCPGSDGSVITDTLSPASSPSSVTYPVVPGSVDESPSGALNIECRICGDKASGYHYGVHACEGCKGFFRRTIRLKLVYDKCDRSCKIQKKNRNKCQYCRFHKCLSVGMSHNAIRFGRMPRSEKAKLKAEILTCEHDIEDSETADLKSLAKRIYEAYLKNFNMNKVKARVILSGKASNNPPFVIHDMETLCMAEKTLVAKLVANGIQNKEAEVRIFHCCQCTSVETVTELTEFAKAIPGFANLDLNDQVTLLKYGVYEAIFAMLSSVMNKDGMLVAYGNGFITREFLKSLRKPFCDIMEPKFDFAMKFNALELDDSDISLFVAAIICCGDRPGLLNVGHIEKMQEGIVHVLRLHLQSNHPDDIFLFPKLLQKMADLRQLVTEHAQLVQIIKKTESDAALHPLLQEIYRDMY

[7] = Activation of LXR in mouse C2C12 cells assessed as induction of SREBP1 mRNA expression at 10 uM after 24 hrs by quantitative RT-PCR analysis; assay type: cell-based
F9 = assay: Activation of RAR/RXR heterodimer in mouse F9 cells assessed as increase in CYP26A1 mRNA level at 10 uM by quantitative RT-PCR analysis in presence of atRA; assay type: cell-based
Outline: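 F9 teratocarcinoma cells on 0.2% gelatin-coated dishes in DMEM/10% FBS; 24 h exposure with or without atRA (0.1 μM). CYP26A1 mRNA by qRT-PCR normalized to β-actin, fold vs vehicle; means ± SD of three determinants, one of three experiments; ANOVA/Bonferroni.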

## CC(C)=CCc1cc([C@@H]2CC(=O)c3ccc(O)c(CC=C(C)C)c3O2)cc2c1OC(C(C)(C)O)C2 (some centres undefined)
Homo sapiens
  Activity: Active
[1]
  Activity: Active
[2]
  Activity: Active
[3]
  Activity: Active
[4]
  Activity: inactive
[5]
  Activity: inactive
[6]
  Activity: inactive
[7]
  Activity: Active
F9
  Activity: Active
